# GALR2 antag: GALR2 (human) receptor antagonism; O43603; 0.39% of 140,000 active; GALR2-expressing cells, antagonist mode; inhibition, % at 4 µM; AID 828; in the data active means inhibition above about 27%;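 further: cells stimulated with galanin 1-16 at roughly its EC80; 0% = agonist challenge control and 100% = basal control without agonist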
# Target sequence (O43603 whole entry, looked up): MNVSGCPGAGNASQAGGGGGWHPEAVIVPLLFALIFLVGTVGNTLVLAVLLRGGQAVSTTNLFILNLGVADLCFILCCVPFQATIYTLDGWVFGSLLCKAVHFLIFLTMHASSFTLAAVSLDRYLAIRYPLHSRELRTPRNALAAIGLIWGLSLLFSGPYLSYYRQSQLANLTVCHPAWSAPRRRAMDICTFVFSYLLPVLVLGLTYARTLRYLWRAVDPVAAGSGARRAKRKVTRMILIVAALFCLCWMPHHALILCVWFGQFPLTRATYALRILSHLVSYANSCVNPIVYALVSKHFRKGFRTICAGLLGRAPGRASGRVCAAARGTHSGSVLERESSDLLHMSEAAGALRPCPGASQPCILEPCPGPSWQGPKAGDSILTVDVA
# HIV Rev-RRE inh: inhibitors of HIV-1 Rev-RRE RNA interaction | Rev peptide-RRE RNA binding, FRET | inhibition, % at 8 µM | 0.79% of 97,000 active | AID 704;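 active means inhibition above the screen-wide mean plus 3 SD, cut at about 35% in these data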;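 further: 0% = median DMSO wells and 100% = median Neomycin B control wells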
#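 Assay system: labelled RRE RNA duplex and labelled Rev peptide / Medium: HEPES pH 7.5 salt buffer with EDTA / Reagent: labelled Rev peptide / Schedule: 5 + 15 min at 25 °C / Signal: FRET, excitation 480 nm, emission 540 nm donor and 671 nm acceptor / Benchmarks: DMSO and neomycin B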
# S1P2 ag: activates the human S1P2 receptor; activation, % at 4.5 µM; O95136; 0.46% of 97,000 active; AID 729; S1P2-expressing cell line, agonist reporter read-out; in the data active means activation above about 16%;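 further: 0% = vehicle low control and 100% = maximal reference agonist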
# S1P2 antag: antagonists of human S1P2 receptor; 0.21% of 97,000 active; inhibition, % at 5 µM; AID 736; cell-based S1P2 antagonist assay, inhibition at 5 uM; in the data active means inhibition above about 45%;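 further: CRE beta-lactamase reporter cells expressing human S1P2 stimulated with S1P; 0% = agonist at EC80 alone and 100% = agonist plus reference antagonist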
# EphB4 antag: antagonists of human EphB4-ephrin-B2 interaction; P54760; EphB4 LBD / TNYL-RAW-Alexa532 peptide, fluorescence polarization; inhibition, % at 7 µM; 0.15% of 97,000 active; AID 720;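 active means inhibition above the screen-wide mean inhibition plus 3 SD, cut at about 15% in these data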;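 further: 0% = DMSO wells and 100% = excess unlabeled TNYL-RAW peptide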
# GALR2 ag: agonists of human galanin receptor 2 (GALR2). GALR2-expressing cells, agonist activation read-out. activation, % (concentration not given with the values). 0.48% of 140,000 active. AID 803; in the data active means activation above about 5%, passing the limit was not always enough;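 further: 0% = vehicle buffer wells and 100% = reference agonist at full effect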
# * hit, by the source's call; · = no result given; [ ] = dose if it differs, or a comment. A selection: hits, their analogues and other compounds. The true share with any hit is near 1.8%.
SMILES,GALR2 antag,HIV Rev-RRE inh,S1P2 ag,S1P2 antag,EphB4 antag,GALR2 ag
CCC(C)(c1nnnn1-c1c(C)cccc1C)N(N=O)c1ccccc1Cl (centres undefined),-7,·,·,·,·,-1
O=C(NC(=S)NCCC1=CCCCC1)c1cncc(Br)c1,-12,·,·,·,·,1
CCSc1ccc(-c2nn(-c3ccccc3)cc2/C=C(/C#N)C(=O)NC)cc1,9,·,·,·,·,26*
Cc1nc2ccc(NC(=O)c3ccc(Cl)c(S(=O)(=O)N(C)c4ccccc4)c3)cc2s1,1,·,·,·,·,-2
CSc1nc(SCCO)c2sc3nc(-c4ccco4)c4c(c3c2n1)CC(C)(C)OC4,8,3,7,-18,-3,6.3*
CCOC(=O)c1c(C)n(C)c2ccc(OCC(O)CN(CC)CC)cc12 (centres undefined),13,1,-5,11,-5,-2
CC(C)(C)NC(=O)c1ccc2nsnc2c1,-4,·,·,·,·,-1
CCCC/C(O)=N\S(=O)(=O)c1ccc(N=NN(C)C)cc1,-5,3,-4,11,1,-2
COc1ccc(NC(=O)Cn2nnc(C(=O)NCc3ccccc3OC)c2N)cc1Cl,7,12,-7,47*,4,1
Cn1c(C(N)=O)cnc1Sc1ncc(C(F)(F)F)cc1Cl,8,2,0,11,-1,-2
COC(=O)c1ccc(NC(=O)c2sc3nc(-c4ccccc4)cn3c2C)cc1,12,0,-6,47*,1,-3
O=C(CN1CCCC1=O)NC1C2CC3CC(C2)CC1C3 (centres undefined),8,·,·,·,·,0
CCCn1c(NCc2c[nH]c3ccccc23)nc2ccccc21,2,-4,21*,-31,-3,-1
CC(C)c1noc2ncc(C(=O)c3cc(Cl)cc(Cl)c3O)cc12,-3,17,-1,-28,8,0
CCN(CC)S(=O)(=O)c1ccc(Cl)c(C(=O)Nc2cc(C)nn2-c2ccccc2C(F)(F)F)c1,-2,·,·,·,·,0
CC1CCCCN1CC(=O)Nc1ccccc1Sc1ccccc1 (centres undefined),3,·,·,·,·,-1
Cc1ccccc1NC(=S)Nc1ccc(Br)cc1,11,·,·,·,·,-1
CC(C)(C)NC(=O)CSC(=Nc1ccc(F)cc1)NC#N,-1,4,24*,-4,-5,-2
Cc1ccc(C(=O)/C=C/c2ccccc2)o1,-11,80*,0,-8,4,-1
CCc1ccc(C(=O)N/N=C/c2cccc3ccccc23)nc1,0,·,·,·,·,-2
COc1cc2c(cc1OC)-c1cc(NC3CC3)nc(=O)n1CC2,-8,13,15,-19,-3,-1
C=CCOc1ccc(C(=O)CC)cc1OC,-6,·,·,·,·,-1
COc1ccc(C2SCC(C(=O)NCc3ccc(F)cc3)N2C(C)=O)cc1 (centres undefined),4,2,22*,-14,4,-3
O=[N+]([O-])c1cc2c(cc1/C=N/Nc1nc(N3CCCC3)nc(N3CCCC3)n1)OCO2,8,·,·,·,·,1
Cc1ccc(-c2csc3ncnc(Sc4nnc(CN5CCCCCC5=O)o4)c23)cc1,27*,0,-10,52*,1,7
SMILES,GALR2 antag,HIV Rev-RRE inh,S1P2 ag,S1P2 antag,EphB4 antag,GALR2 ag
Cc1cccc(/C=C/C(=O)c2cc(Br)ccc(=O)c2O)c1,-2,37*,-4,-5,2,-1
CC(CSc1nc2ccccc2s1)Cn1c(N2CCCC2)nc2c1c(=O)[nH]c(=O)n2C (centres undefined),3,-1,30*,-22,-6,0
CCN(CC)S(=O)(=O)c1ccc(/C=C/C(=O)Nc2cccc(F)c2)cc1,-8,·,·,·,·,-1
CCOC(=O)c1c(NC(=S)Nc2ccccc2)sc2c1CCCCC2,-13,2,2,7,0,0
CCNc1ccc(Br)cc(C(=O)/C=C/c2ccccc2Cl)c1=O,11,77*[fluorescence artefact?],-4,22,0,-3
Cn1nc(CC(=O)NCc2ccc(C(F)(F)F)cc2)c2ccccc2c1=O,17,9,-4,62*,6,-3
Cc1cc2c(c(=O)n1Cc1ccccn1)C(c1ccc3c(c1)OCO3)C(C#N)=C(N)O2 (centres undefined),9,·,·,·,·,-1
c1ccc2nc3c(nc2c1)c1ccccc1n3CCN1CCOCC1,-12,7,3,-63,-8,0
Cc1cc(=O)n(CC(C)C)c(O)c1C#N,2,12,-4,12,17*,-1
N#CNC(=Nc1cccc(F)c1)SCc1cccc(F)c1,-13,·,·,·,·,-1

# Bioassay records deposited in PubChem BioAssay by The Scripps Research Institute Molecular Screening Center.
